# Assay results taken from ChEMBL document CHEMBL1124384, “Deaminoteicoplanin and its derivatives. Synthesis, antibacterial activity, and binding strength to Ac-D-Ala-D-Ala” (J Med Chem, 1989).
# How the values were obtained:
# Streptococcus pyogenes = test: Minimal inhibitory concentration of compound against Streptococcus pyogenes C203; format: functional
# Procedure, shortened: (§1)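 Streptococci were tested by 2-fold broth microdilution in Todd-Hewitt broth, with a final inoculum of about 10⁴ cfu/mL. After 18–24 h at 37 °C, MIC was read as the lowest concentration with no visible growth.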
# Enterococcus faecalis = test: Minimal inhibitory concentration of compound against Streptococcus faecalis AACC7080; format: functional
# Procedure, shortened: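 For S. faecalis, 2-fold dilution MIC in a microtiter system using Iso-sensitest broth and a final inoculum of about 10⁴ cfu/mL. Incubation was 18–24 h at 37 °C. The endpoint was the lowest concentration without visible growth.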
# Staphylococcus aureus [1] = test: Minimal inhibitory concentration of compound against Staphylococcus aureus Tour determined in iso-sensitest broth supplemented with 30% bovine serum and an inoculum of 10e4 cfu/mL
# Staphylococcus aureus [2] = test: Minimal inhibitory concentration of compound against Staphylococcus aureus Tour in an inoculum of 10e6 cfu/mL; format: functional
# Procedure, shortened: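 Twofold microtiter broth dilution in Iso-sensitest broth, with the inoculum raised to 10⁶ cfu/mL. After 18–24 h at 37 °C, MIC was read as the lowest concentration giving no visible growth.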
# Staphylococcus aureus [3] = test: Minimal inhibitory concentration of compound against Staphylococcus aureus Tour; format: functional
# Procedure, shortened: (§2)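 Broth MIC by 2-fold serial dilution in microtiter format, in Iso-sensitest broth, with a final inoculum of about 10⁴ cfu/mL. Plates were incubated 18–24 h at 37 °C. MIC was taken as the lowest concentration with no visible growth.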
# [4] = system: Staphylococcus epidermidis; test: Minimal inhibitory concentration of compound against […] ATCC 12228; format: functional
# Streptococcus pneumoniae = test: Minimal inhibitory concentration of compound against Streptococcus pneumoniae UC41; format: functional; procedure, shortened: as §1
# [5] = Association constant for compound at 31 degree C was determined; format: ADME
# Procedure, shortened: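 UV difference spectroscopy at 31 °C. Antibiotic at 25 μM in 10% methanol/0.02 M sodium citrate buffer, pH 5, sat in sample and reference cells (4-cm path). Ac-D-Ala-D-Ala was added from a 4 mM stock to the sample cell, with buffer added to the reference. The absorbance change was read at 282–285 nm. K_A came from Scatchard plots, with antibiotic concentration set by UV at 279 nm.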
# Staphylococcus aureus [6] = test: Minimal inhibitory concentration of compound against Staphylococcus aureus; format: functional; procedure, shortened: as §2
MIC (Streptococcus pyogenes),MIC (Enterococcus faecalis),MIC (Staphylococcus aureus [1]),MIC (Staphylococcus aureus [2]),MIC (Staphylococcus aureus [3]),MIC [4],MIC (Streptococcus pneumoniae),KA [5],MIC (Staphylococcus aureus [6]),Compound
0.06 µg/mL,0.12 µg/mL,1 µg/mL,0.25 µg/mL,0.12 µg/mL,0.25 µg/mL,0.06 µg/mL,11000 M⁻¹,,O=C1Cc2ccc(O)c(c2)Oc2cc(O)cc(c2)[C@@H]2NC(=O)[C@@H](Cc3ccc(c(Cl)c3)Oc3cc4cc(c3O)Oc3ccc(cc3Cl)[C@@H](O)[C@@H]3NC(=O)[C@H](NC(=O)[C@@H]4NC2=O)c2ccc(O)c(c2)-c2c(O)cc(O)cc2[C@@H](C(=O)O)NC3=O)N1
0.06 µg/mL,0.12 µg/mL,0.5 µg/mL,0.5 µg/mL,0.12 µg/mL,0.25 µg/mL,0.06 µg/mL,1100000 M⁻¹,,CCCCCCCCCC(=O)N[C@@H]1[C@H](Oc2c3cc4cc2Oc2ccc(cc2Cl)[C@@H](O[C@@H]2O[C@@H](CO)[C@@H](O)[C@H](O)[C@@H]2NC(C)=O)[C@@H]2NC(=O)[C@H](NC(=O)[C@@H]4NC(=O)[C@H]4NC(=O)[C@@H](Cc5ccc(c(Cl)c5)O3)NC(=O)[C@H](N)c3ccc(O)c(c3)Oc3cc(O)cc4c3)c3ccc(O)c(c3)-c3c(O[C@H]4O[C@H](CO)[C@@H](O)[C@@H](O)[C@@H]4O)cc(O)cc3[C@@H](C(=O)O)NC2=O)O[C@@H](CO)[C@@H](O)[C@@H]1O
0.06 µg/mL,0.12 µg/mL,0.5 µg/mL,0.12 µg/mL,0.12 µg/mL,0.06 µg/mL,0.06 µg/mL,,,CCCCCCCCCC(=O)N[C@@H]1[C@H](Oc2c3cc4cc2Oc2ccc(cc2Cl)[C@@H](O[C@@H]2O[C@@H](CO)[C@@H](O)[C@H](O)[C@@H]2NC(C)=O)[C@@H]2NC(=O)[C@H](NC(=O)[C@@H]4NC(=O)[C@H]4NC(=O)[C@@H](Cc5ccc(c(Cl)c5)O3)NC(=O)[C@H](N)c3ccc(O)c(c3)Oc3cc(O)cc4c3)c3ccc(O)c(c3)-c3c(O[C@H]4O[C@H](CO)[C@@H](O)[C@@H](O)[C@@H]4O)cc(O)cc3[C@@H](C(=O)N(C)C)NC2=O)O[C@@H](CO)[C@@H](O)[C@@H]1O
4 µg/mL,4 µg/mL,16 µg/mL,8 µg/mL,2 µg/mL,1 µg/mL,4 µg/mL,,,CC(=O)N[C@@H]1[C@H](O[C@@H]2c3ccc(c(Cl)c3)Oc3cc4cc(c3O)Oc3ccc(cc3Cl)C[C@H]3NC(=O)Cc5ccc(O)c(c5)Oc5cc(O)cc(c5)[C@H](NC3=O)C(=O)N[C@H]4C(=O)N[C@H]3C(=O)N[C@@H]2C(=O)N[C@H](C(=O)O)c2cc(O)cc(O[C@H]4O[C@H](CO)[C@@H](O)[C@@H](O)[C@@H]4O)c2-c2cc3ccc2O)O[C@@H](CO)[C@@H](O)[C@@H]1O
0.06 µg/mL,0.12 µg/mL,0.5 µg/mL,0.12 µg/mL,0.12 µg/mL,0.06 µg/mL,0.06 µg/mL,,,N[C@H]1C(=O)N[C@@H]2Cc3ccc(c(Cl)c3)Oc3cc4cc(c3O)Oc3ccc(cc3Cl)[C@@H](O)[C@@H]3NC(=O)[C@H](NC(=O)[C@@H]4NC(=O)[C@@H](NC2=O)c2cc(O)cc(c2)Oc2cc1ccc2O)c1ccc(O)c(c1)-c1c(O)cc(O)cc1[C@@H](C(=O)NC1CN2CCC1CC2)NC3=O (stereo partly drawn)
0.12 µg/mL,0.25 µg/mL,4 µg/mL,0.25 µg/mL,0.12 µg/mL,0.12 µg/mL,0.12 µg/mL,22000 M⁻¹,,O=C1Cc2ccc(O)c(c2)Oc2cc(O)cc(c2)[C@@H]2NC(=O)[C@@H](Cc3ccc(c(Cl)c3)Oc3cc4cc(c3O)Oc3ccc(cc3Cl)[C@@H](O)[C@@H]3NC(=O)[C@H](NC(=O)[C@@H]4NC2=O)c2ccc(O)c(c2)-c2c(O)cc(O)cc2[C@@H](C(=O)NC2CN4CCC2CC4)NC3=O)N1 (stereo partly drawn)
0.12 µg/mL,0.5 µg/mL,8 µg/mL,2 µg/mL,,0.12 µg/mL,0.25 µg/mL,130000 M⁻¹,0.5 µg/mL,CCCCCCCCCC(=O)N[C@@H]1[C@H](Oc2c3cc4cc2Oc2ccc(cc2Cl)[C@@H](O[C@@H]2O[C@@H](CO)[C@@H](O)[C@H](O)[C@@H]2NC(C)=O)[C@@H]2NC(=O)[C@H](NC(=O)[C@@H]4NC(=O)[C@H]4NC(=O)[C@@H](Cc5ccc(c(Cl)c5)O3)NC(=O)Cc3ccc(O)c(c3)Oc3cc(O)cc4c3)c3ccc(O)c(c3)-c3c(O[C@H]4O[C@H](CO)[C@@H](O)[C@@H](O)[C@@H]4O)cc(O)cc3[C@@H](C(=O)O)NC2=O)O[C@@H](CO)[C@@H](O)[C@@H]1O
